Results from ChEMBL document CHEMBL6071158, “Design, synthesis, and in vitro biological evaluation of meta-sulfonamidobenzamide-based antibacterial LpxH inhibitors” (Eur J Med Chem, 2024).
Values after ≈ are worked out from the molar mass of the structure shown.

How the values were obtained:
Escherichia coli [1] = assay: Antibacterial activity against wild type Escherichia coli ATCC 25922 incubated for 16 to 20 hrs by Mueller-Hinton broth based two-fold serial dilution method; assay type: functional; settings: time 16-20 hrs
Klebsiella pneumoniae [2] = assay: Antibacterial activity against wild type Klebsiella pneumoniae ATCC 13883 assessed as of bacterial growth incubated for 16 to 20 hrs by Mueller-Hinton broth based two-fold serial dilution method
Escherichia coli [3] = assay: Antibacterial activity against efflux pump-deficient delta tolC Escherichia coli ATCC 25922 assessed as bacterial growth inhibition incubated for 16 to 20 hrs by Mueller-Hinton broth based two-fold serial dilution method; assay type: functional; settings: time 16-20 hrs
[4] = Hemolysis activity in human RBC cells assessed as effect on hemolysis relative to control; assay type: toxicity, cell-based, Erythrocyte; settings: human red blood cells, read-out: Activity
hERG (KCNH2) [5] = target: T1, hERG (KCNH2) (Homo sapiens, UniProt Q12809); assay: Inhibition of hERG expressed in CHO cells at 10 uM by automated patch clamp analysis relative to control; assay type: toxicity, cell-based; settings: CHO cells that express hERG
T1 sequence (Q12809 whole entry): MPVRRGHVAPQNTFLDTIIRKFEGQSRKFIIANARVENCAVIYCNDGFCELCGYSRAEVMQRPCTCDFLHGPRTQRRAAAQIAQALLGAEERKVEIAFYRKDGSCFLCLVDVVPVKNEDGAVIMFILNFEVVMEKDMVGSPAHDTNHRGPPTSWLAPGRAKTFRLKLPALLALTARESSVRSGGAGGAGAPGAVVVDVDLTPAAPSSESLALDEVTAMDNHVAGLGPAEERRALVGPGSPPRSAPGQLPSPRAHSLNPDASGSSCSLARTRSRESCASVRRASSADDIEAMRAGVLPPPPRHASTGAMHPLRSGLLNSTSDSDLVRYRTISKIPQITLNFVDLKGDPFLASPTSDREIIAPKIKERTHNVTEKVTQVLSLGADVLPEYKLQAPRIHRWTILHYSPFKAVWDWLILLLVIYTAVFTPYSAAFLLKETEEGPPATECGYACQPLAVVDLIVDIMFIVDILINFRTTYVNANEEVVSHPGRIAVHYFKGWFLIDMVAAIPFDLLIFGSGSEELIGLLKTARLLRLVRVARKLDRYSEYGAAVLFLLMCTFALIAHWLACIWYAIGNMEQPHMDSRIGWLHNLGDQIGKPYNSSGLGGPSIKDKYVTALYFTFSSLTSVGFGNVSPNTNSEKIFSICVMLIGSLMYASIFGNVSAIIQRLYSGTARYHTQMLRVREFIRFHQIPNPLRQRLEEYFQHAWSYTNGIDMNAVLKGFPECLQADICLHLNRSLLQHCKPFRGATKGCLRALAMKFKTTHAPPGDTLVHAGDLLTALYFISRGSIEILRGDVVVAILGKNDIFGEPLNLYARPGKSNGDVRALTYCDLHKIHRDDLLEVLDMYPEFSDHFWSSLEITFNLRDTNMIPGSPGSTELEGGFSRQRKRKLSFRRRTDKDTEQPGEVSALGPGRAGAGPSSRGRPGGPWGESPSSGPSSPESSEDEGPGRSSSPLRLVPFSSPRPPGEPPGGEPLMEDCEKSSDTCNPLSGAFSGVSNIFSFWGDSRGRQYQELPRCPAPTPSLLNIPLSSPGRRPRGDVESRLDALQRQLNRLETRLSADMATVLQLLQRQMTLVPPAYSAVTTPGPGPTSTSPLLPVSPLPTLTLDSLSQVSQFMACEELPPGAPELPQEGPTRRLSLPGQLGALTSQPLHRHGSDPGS
Summary of the method: (§1)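 Stably expressing CHO-KV11.1 cells, automated whole-cell population patch clamp (10 cells) at 22 °C; vehicle baseline (0.43 % DMSO) then two cumulatively rising concentrations, 30 s exposure. Holding −80 mV, steps in 10 mV increments to 50 mV for 5 s, tail current at −50 mV (peak in first 90 ms, leak-subtracted); protocol every 150 s; triplicate, mean ± SEM.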

hERG (KCNH2) [6] = target: T1, hERG (KCNH2); assay: Inhibition of hERG expressed in CHO cells at 30 uM by automated patch clamp analysis relative to control; assay type: toxicity, cell-based; settings: CHO cells that express hERG; summary of the method: as §1
[7] = Cytotoxicity against human HepG2 cells assessed as inhibition of cells incubated for 72 hrs by fluorometric microculture analysis; assay type: toxicity, cell-based
Summary of the method: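 HepG2 (mycoplasma-free, ≤20 passages, DMEM + 10 % FBS + pen/strep) seeded 4000/well, cultured overnight, then exposed 72 h at 37 °C, 5 % CO₂ to nine two-fold dilutions in duplicate, top 100 µM. Viability by fluorescein diacetate hydrolysis (0.5 µg/ml FDA, 50 min, ex 475/em 520 nm); survival index vs control; IC50 by non-linear regression of log concentration-effect curves. Bortezomib 2 µM positive control.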

Escherichia coli [8] = assay: Inhibition of Escherichia coli LpXH enzyme at 100 nM by colorimetric coupled enzymatic analysis relative to control
Summary of the method: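 AaLpxE-coupled assay: E. coli LpxH 0.1 nM and UDP-DAGn 20 µM (final) in 20 mM Tris-HCl pH 8.0, BSA, 0.02 % Triton X-100, 1 mM MnCl₂, 1 mM DTT, 10 % DMSO; inhibitor pre-incubated with enzyme 10 min, reaction 30 min at 37 °C, EDTA quench, then LpxE 30 min; released phosphate by malachite green at 620 nm vs phosphate standard; triplicate.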

Escherichia coli [9] = assay: Antibacterial activity against efflux-defective Escherichia coli delta tolC ATCC 25922; assay type: functional
Klebsiella pneumoniae [10] = assay: Antibacterial activity against Klebsiella pneumonia ATCC 13883 assessed as viable colonies measured after 18 to 20 hrs by Mueller-Hinton II broth assay; assay type: functional; settings: time 18-20 hrs
Escherichia coli [11] = assay: Antibacterial activity against Escherichia coli ATCC 25922 assessed as viable colonies measured after 18 to 20 hrs by Mueller-Hinton II broth assay; assay type: functional; settings: time 18-20 hrs

| Compound | MIC (Escherichia coli [1]) [µg/mL] | MIC (Klebsiella pneumoniae [2]) [µg/mL] | MIC (Escherichia coli [3]) [µg/mL] | inhibition (Escherichia coli [8]) [%] | MIC (Escherichia coli [9]) [µg/mL] | MIC (Klebsiella pneumoniae [10]) [µg/mL] | MIC (Escherichia coli [11]) [µg/mL] | hemolysis [4] [%] | inhibition at 10 µM (hERG (KCNH2) [5]) [%] | inhibition at 30 µM (hERG (KCNH2) [6]) [%] | IC50 at 72 h [7] [µM] |
| --- | --- | --- | --- | --- | --- | --- | --- | --- | --- | --- | --- |
| Cc1cc(C#N)nc(N2CCN(S(=O)(=O)c3ccc(NC(=O)c4cc(C=C5CNC5)cc(NS(C)(=O)=O)c4)cc3)CC2)n1 | 64 (≈ 103 µM) | 16 (≈ 25.7 µM) | 0.5 (≈ 0.803 µM) | 86 |  |  |  | 0.17 | 4 | 24 | > 100 |
| NC(=O)[C@H]1CC[C@H](C(F)(F)c2cc(Cl)nc(N3CCN(S(=O)(=O)c4ccc(N5C[C@@H](N)CC5=O)cc4)CC3)c2)CC1 | 0.3 (≈ 0.491 µM) |  |  |  |  |  |  |  |  |  |  |
| Cc1cc(C#N)nc(N2CCN(S(=O)(=O)c3ccc(NC(=O)c4cc(NS(C)(=O)=O)nc(N5CC(CN)C5)c4)cc3)CC2)n1 | 8 (≈ 12.5 µM) | 4 (≈ 6.24 µM) | 0.5 (≈ 0.78 µM) | 80 |  |  |  | 0.12 | 1 | 0 | > 100 |
| CC(=O)N1CCc2cc(S(=O)(=O)N3CCN(c4cccc(C(F)(F)F)c4)CC3)ccc21 |  |  |  |  | 0.25 (≈ 0.551 µM) |  |  |  |  |  |  |
| Cc1cc(C#N)nc(N2CCN(S(=O)(=O)c3ccc(NC(=O)c4cc(CNCCCN)cc(NS(C)(=O)=O)c4)cc3)CC2)n1 | 8 (≈ 12.5 µM) | 4 (≈ 6.23 µM) | 0.5 (≈ 0.779 µM) | 63 |  |  |  | 0.08 | 3 | 9 | > 100 |
| Cc1cc(C#N)nc(N2CCN(S(=O)(=O)c3ccc(NC(=O)c4cc(CN5CC(CN)C5)ccc4N(C)S(C)(=O)=O)cc3)CC2)n1 | 2 (≈ 2.99 µM) | 0.5 (≈ 0.749 µM) | ≤ 0.125 | 71 |  |  |  | 0.13 | 5 | 16 | 54 |
| Cc1cc(C#N)nc(N2CCN(S(=O)(=O)c3ccc(NC(=O)c4cc(CN5CC(CN)C5)cc(NS(C)(=O)=O)c4)cc3)CC2)n1 | 16 (≈ 24.5 µM) | 4 (≈ 6.12 µM) | 0.25 (≈ 0.382 µM) | 89 |  |  |  | 0.06 | 4 | 7 |  |
| Cc1cc(C#N)nc(N2CCN(S(=O)(=O)c3ccc(NC(=O)c4cc(CNC[C@H]5C[C@@H]5N)ccc4N(C)S(C)(=O)=O)cc3)CC2)n1 | 2 (≈ 2.99 µM) | 0.5 (≈ 0.749 µM) | ≤ 0.125 | 100 |  | 0.5 (≈ 0.749 µM) | 2 (≈ 2.99 µM) | 0.35 | 9 | 28 | 47 |

Second part, led by results:

| MIC (Escherichia coli [1]) [µg/mL] | MIC (Klebsiella pneumoniae [2]) [µg/mL] | MIC (Escherichia coli [3]) [µg/mL] | inhibition (Escherichia coli [8]) [%] | MIC (Escherichia coli [9]) [µg/mL] | MIC (Klebsiella pneumoniae [10]) [µg/mL] | MIC (Escherichia coli [11]) [µg/mL] | Compound | hemolysis [4] [%] | inhibition at 10 µM (hERG (KCNH2) [5]) [%] | inhibition at 30 µM (hERG (KCNH2) [6]) [%] | IC50 at 72 h [7] [µM] |
| --- | --- | --- | --- | --- | --- | --- | --- | --- | --- | --- | --- |
| 64 (≈ 110 µM) |  |  |  |  |  |  | CS(=O)(=O)Nc1ccccc1C(=O)Nc1ccc(S(=O)(=O)N2CCN(c3cc(Cl)cc(Cl)c3)CC2)cc1 |  |  |  |  |
| 64 (≈ 100 µM) | 32 (≈ 50 µM) | 0.25 (≈ 0.391 µM) | 92 |  |  |  | Cc1cc(C#N)nc(N2CCN(S(=O)(=O)c3ccc(NC(=O)c4cc(NS(C)(=O)=O)cc(N5CC(CN)C5)c4)cc3)CC2)n1 | 0.12 | 5 | 9 | > 100 |
| 1 (≈ 1.67 µM) |  |  |  |  |  |  | CN(c1ccccc1C(=O)Nc1ccc(S(=O)(=O)N2CCN(c3cc(Cl)cc(Cl)c3)CC2)cc1)S(C)(=O)=O |  |  |  |  |
| 64 (≈ 107 µM) |  | 0.125 (≈ 0.209 µM) |  |  |  |  | CN(c1cccc(C(=O)Nc2ccc(S(=O)(=O)N3CCN(c4cc(Cl)cc(Cl)c4)CC3)cc2)c1)S(C)(=O)=O |  |  |  |  |
| 8 (≈ 13.5 µM) | 4 (≈ 6.77 µM) | ≤ 0.125 | 54 |  |  |  | Cc1cc(C#N)nc(N2CCN(S(=O)(=O)c3ccc(NC(=O)c4cc(Cl)nc(NS(C)(=O)=O)c4)cc3)CC2)n1 | 0.02 | 2 | 0 | > 50 |
| 2 (≈ 3.51 µM) | 2 (≈ 3.51 µM) | ≤ 0.125 | 100 |  |  |  | Cc1cc(C#N)nc(N2CCN(S(=O)(=O)c3ccc(NC(=O)c4ccccc4N(C)S(C)(=O)=O)cc3)CC2)n1 | 0.05 | 14 | 24 | 29 |
| 2 (≈ 3.05 µM) | 1 (≈ 1.52 µM) | ≤ 0.125 | 69 |  |  |  | Cc1cc(C#N)nc(N2CCN(S(=O)(=O)c3ccc(NC(=O)c4cc(CNCCCN)ccc4N(C)S(C)(=O)=O)cc3)CC2)n1 | 0.06 | 4 | 11 | 55 |
| 4 (≈ 7.2 µM) | 2 (≈ 3.6 µM) | 0.125 (≈ 0.225 µM) | 75 |  |  |  | Cc1cc(C#N)nc(N2CCN(S(=O)(=O)c3ccc(NC(=O)c4cccc(NS(C)(=O)=O)c4)cc3)CC2)n1 | 0.05 | 3 | 12 |  |
| 4 (≈ 6.85 µM) |  | 0.125 (≈ 0.214 µM) |  |  |  |  | CS(=O)(=O)Nc1cccc(C(=O)Nc2ccc(S(=O)(=O)N3CCN(c4cc(Cl)cc(Cl)c4)CC3)cc2)c1 |  |  |  |  |
